Data taken from ChEMBL document CHEMBL1139464, “SAR and 3D-QSAR studies on thiadiazolidinone derivatives: exploration of structural requirements for glycogen synthase kinase 3 inhibitors” (J Med Chem, 2005).

Tests used:
[1] = target: Glycogen synthase kinase-3 (Oryctolagus cuniculus); test: Inhibition of rabbit GSK3
[2] = target: Dual specificity mitogen-activated protein kinase kinase 1 (Homo sapiens) (UniProt Q02750); test: Inhibition of MEK1K at 10 uM
How it was run: (§1)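 Pan-kinase selectivity screen run at an outside lab using previously described assays for each kinase. Activated kinase phosphorylates its appropriate peptide or protein substrate with test substance at 10 µM. Percent inhibition is taken against control incubations in which the inhibitor is replaced by DMSO, with staurosporine as reference. Reported as the mean of duplicate determinations.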

[3] = target: Epidermal growth factor receptor (Homo sapiens) (UniProt P00533); test: Inhibition of EGF tyrosine kinase at 10 uM
How it was run: as §1

[4] = target: Insulin receptor (Homo sapiens) (UniProt P06213); test: Inhibition of IRK at 10 uM
How it was run: as §1

[5] = target: CaM kinase II (Homo sapiens) (UniProt Q13557+Q13555+Q13554+Q9UQM7); test: Inhibition of CAMK2 at 10 uM; type: protein assay
How it was run: as §1

[6] = target: Tyrosine-protein kinase Lck (Homo sapiens) (UniProt P06239); test: Inhibition of protein kinase p56 at 10 uM
How it was run: as §1

[7] = target: Mitogen-activated protein kinase; ERK1/ERK2 (Homo sapiens) (UniProt P27361+P28482); test: Inhibition of MAPK at 10 uM; type: protein assay
How it was run: as §1

[8] = target: Tyrosine-protein kinase ABL1 (Homo sapiens) (UniProt P00519); test: Inhibition of Abl kinase at 10 uM
How it was run: as §1

Chain of Epidermal growth factor receptor (Homo sapiens) (P00533 whole entry): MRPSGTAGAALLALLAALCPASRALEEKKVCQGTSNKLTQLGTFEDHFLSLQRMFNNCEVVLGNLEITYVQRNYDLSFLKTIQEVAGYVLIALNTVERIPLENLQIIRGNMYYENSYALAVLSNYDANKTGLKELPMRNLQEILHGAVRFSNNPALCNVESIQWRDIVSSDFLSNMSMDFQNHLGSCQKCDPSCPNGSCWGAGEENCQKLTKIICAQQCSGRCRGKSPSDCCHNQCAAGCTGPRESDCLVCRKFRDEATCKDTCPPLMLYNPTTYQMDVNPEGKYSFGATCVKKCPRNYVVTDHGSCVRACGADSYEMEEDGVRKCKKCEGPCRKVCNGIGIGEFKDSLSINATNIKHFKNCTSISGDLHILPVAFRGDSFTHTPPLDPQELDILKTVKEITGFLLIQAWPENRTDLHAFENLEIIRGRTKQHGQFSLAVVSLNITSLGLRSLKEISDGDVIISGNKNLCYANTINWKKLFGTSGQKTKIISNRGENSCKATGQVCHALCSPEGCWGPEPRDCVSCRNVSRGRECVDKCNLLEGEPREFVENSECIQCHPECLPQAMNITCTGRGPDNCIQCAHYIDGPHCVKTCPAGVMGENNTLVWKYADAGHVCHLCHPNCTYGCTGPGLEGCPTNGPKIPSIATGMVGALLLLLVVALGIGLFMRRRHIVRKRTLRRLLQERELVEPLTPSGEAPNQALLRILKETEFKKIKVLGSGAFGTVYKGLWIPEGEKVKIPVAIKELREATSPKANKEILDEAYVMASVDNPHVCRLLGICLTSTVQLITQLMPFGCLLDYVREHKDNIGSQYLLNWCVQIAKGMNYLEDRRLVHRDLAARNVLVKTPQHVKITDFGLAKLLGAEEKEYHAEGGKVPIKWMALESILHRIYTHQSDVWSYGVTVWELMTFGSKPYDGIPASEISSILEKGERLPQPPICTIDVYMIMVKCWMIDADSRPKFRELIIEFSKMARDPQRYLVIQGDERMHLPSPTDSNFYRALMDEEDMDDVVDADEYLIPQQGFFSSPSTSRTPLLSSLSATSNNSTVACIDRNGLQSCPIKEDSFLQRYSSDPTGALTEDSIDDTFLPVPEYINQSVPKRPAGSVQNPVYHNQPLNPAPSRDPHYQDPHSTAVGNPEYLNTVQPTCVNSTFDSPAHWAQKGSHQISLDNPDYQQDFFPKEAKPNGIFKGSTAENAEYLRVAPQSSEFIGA
Chain of Mitogen-activated protein kinase; ERK1/ERK2 (Homo sapiens) (P27361 whole entry, looked up): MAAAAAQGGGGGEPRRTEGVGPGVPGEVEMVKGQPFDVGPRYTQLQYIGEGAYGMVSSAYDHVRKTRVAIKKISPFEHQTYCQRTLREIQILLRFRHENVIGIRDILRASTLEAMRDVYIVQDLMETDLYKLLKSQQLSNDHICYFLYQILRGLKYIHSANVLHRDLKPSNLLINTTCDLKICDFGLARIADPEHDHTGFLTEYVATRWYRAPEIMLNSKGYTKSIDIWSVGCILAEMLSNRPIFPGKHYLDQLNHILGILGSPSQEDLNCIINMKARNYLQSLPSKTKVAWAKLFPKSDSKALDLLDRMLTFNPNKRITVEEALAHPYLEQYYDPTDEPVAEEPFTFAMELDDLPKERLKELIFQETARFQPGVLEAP
Chain of Mitogen-activated protein kinase; ERK1/ERK2 (Homo sapiens) (P28482 whole entry, looked up): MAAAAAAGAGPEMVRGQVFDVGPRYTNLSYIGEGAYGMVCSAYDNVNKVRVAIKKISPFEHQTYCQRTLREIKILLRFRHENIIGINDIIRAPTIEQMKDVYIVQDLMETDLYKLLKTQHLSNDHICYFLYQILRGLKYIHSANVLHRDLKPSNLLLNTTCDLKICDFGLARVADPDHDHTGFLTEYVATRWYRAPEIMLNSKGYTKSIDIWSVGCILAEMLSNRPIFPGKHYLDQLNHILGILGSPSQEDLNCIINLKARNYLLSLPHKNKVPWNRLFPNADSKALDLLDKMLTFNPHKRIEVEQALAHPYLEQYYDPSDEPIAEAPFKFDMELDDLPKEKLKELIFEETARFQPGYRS
Chain of Insulin receptor (Homo sapiens) (P06213 28-758 limits assumed): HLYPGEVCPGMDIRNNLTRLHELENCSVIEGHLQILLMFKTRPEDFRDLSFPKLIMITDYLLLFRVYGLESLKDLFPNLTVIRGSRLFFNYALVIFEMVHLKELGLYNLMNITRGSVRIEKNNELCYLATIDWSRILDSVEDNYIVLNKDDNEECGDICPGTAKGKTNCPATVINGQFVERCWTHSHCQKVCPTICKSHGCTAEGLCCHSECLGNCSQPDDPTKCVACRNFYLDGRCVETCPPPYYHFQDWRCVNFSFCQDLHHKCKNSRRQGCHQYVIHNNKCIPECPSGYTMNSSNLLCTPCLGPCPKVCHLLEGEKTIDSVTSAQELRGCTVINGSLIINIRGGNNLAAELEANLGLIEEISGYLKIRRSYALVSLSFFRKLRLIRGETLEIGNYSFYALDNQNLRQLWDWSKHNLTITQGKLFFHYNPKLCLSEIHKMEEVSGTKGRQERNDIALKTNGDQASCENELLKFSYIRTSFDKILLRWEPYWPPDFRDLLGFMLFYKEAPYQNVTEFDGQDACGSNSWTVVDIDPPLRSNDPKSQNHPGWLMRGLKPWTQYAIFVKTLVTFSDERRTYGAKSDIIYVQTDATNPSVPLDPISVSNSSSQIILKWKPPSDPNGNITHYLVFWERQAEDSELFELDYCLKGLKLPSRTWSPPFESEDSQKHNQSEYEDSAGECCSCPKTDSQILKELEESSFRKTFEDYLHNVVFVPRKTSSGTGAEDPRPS
Chain of Insulin receptor (Homo sapiens) (P06213 763-1382 limits assumed): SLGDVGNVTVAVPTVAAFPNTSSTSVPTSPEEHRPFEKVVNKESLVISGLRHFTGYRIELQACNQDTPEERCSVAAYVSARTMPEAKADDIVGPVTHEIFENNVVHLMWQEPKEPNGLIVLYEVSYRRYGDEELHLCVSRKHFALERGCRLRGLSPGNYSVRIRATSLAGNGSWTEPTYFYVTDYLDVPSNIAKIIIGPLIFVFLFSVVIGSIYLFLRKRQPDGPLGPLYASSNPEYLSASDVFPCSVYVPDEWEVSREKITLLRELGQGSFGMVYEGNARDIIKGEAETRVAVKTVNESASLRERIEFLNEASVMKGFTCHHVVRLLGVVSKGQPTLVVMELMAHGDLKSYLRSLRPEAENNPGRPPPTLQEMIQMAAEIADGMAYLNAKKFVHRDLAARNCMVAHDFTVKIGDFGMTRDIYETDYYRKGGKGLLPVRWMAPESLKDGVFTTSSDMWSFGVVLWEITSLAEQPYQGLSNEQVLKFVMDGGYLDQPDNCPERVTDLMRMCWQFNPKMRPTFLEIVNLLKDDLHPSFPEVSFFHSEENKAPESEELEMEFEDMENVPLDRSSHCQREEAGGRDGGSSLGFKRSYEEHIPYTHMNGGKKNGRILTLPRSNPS
Chain of Dual specificity mitogen-activated protein kinase kinase 1 (Homo sapiens) (Q02750 whole entry): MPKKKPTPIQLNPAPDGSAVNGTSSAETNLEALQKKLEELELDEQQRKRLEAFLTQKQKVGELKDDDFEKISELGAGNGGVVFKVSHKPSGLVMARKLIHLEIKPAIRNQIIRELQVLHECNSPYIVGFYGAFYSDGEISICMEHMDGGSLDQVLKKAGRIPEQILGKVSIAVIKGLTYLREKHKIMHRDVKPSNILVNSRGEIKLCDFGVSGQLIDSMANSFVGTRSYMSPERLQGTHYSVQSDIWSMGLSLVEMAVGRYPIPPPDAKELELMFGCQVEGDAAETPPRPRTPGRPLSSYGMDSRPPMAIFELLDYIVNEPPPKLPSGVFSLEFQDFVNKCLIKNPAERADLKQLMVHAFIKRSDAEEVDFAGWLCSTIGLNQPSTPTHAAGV
Chain of Tyrosine-protein kinase ABL1 (Homo sapiens) (P00519 whole entry): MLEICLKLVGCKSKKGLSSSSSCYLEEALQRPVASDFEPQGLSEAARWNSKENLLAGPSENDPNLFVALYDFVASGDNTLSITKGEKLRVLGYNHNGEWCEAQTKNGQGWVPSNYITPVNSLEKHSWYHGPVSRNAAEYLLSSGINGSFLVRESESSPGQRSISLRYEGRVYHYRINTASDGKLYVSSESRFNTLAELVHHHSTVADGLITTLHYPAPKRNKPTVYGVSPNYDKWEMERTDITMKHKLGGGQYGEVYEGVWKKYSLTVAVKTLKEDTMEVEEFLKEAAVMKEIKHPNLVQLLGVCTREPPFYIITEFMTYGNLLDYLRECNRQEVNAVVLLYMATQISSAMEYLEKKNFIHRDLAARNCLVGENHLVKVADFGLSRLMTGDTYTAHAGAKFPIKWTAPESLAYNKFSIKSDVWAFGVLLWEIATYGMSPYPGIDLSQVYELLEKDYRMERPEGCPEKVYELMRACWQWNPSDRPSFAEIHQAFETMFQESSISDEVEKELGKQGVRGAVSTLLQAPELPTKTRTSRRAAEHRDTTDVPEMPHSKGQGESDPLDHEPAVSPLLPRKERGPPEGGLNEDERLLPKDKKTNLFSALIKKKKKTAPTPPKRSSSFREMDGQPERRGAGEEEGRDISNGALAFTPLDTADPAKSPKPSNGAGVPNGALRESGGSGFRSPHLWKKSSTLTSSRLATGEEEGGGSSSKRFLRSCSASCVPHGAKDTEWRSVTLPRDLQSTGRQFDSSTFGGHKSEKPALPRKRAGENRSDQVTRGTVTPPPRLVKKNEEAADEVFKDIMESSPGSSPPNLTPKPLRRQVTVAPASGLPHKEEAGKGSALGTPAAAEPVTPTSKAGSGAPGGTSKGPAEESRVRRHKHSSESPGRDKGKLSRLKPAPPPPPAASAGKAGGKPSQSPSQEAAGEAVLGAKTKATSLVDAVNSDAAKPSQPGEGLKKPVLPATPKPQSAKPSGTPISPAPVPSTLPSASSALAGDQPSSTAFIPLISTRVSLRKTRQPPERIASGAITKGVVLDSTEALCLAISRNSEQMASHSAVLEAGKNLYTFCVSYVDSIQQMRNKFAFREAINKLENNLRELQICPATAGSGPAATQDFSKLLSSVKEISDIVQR

Structure (SMILES)	IC50 [1] [µM]	also measured
CCn1sc(=O)n(CC)c1=O	25	–
O=C1CCCN1Cc1ccccc1	> 100	–
O=c1ssc(=O)n1Cc1ccccc1	12	–
O=C1CNC(=O)N1 [HYDANTOIN]	100	–
O=C1CSC(=S)N1CCc1ccccc1	35	–
Cn1sc(=O)n(-c2ccc(F)cc2)c1=O	4	–
Cn1sc(=O)n(-c2ccccc2)c1=O	2	–
CCn1c(=O)sn(C)c1=O	5	–
COc1ccc(CN2C(=O)C=CC2=O)cc1	2.5	–
C1=CCN(Cc2ccccc2)C1	> 100	–
O=C1CSC(=O)N1Cc1ccccc1	100	–
CCn1c(=O)sn(C2CCCCC2)c1=O	10	inhibition [2]: < 10%; inhibition [3]: < 10%; inhibition [4]: < 10%; inhibition [5]: 23%; inhibition [6]: < 10%; inhibition [7]: < 10%; inhibition [8]: < 10%
O=C1C=CC(=O)N1CCCCCc1ccccc1	3	–
NN1C(=O)CSC1=S [AMINORHODANINE]	100	–
Cc1ccc(-n2c(=O)sn(C)c2=O)cc1	5	–
Cn1c(=O)ssc1=O	100	–
CCn1sc(=O)n(-c2ccc([N+](=O)[O-])cc2)c1=O	8.5	inhibition [2]: < 10%; inhibition [3]: 40%; inhibition [4]: 46%; inhibition [5]: < 10%; inhibition [7]: 10%; inhibition [8]: < 10%
O=C1CCC(=O)C1	> 100	–
CCOC(=O)CN1C(=O)C=CC1=O	3	–
O=C(CN1C(=O)CSC1=S)c1ccccc1	50	–
O=C(Cn1c(=O)n(-c2ccccc2)c(=O)n1CC(=O)c1ccccc1)c1ccccc1	100	–
O=C1C=CC(=O)C1	12	–
CCOC(=O)Cn1c(=O)sn(C)c1=O	2	inhibition [2]: 19%; inhibition [3]: 19%; inhibition [4]: 50%; inhibition [5]: 15%; inhibition [6]: < 10%; inhibition [7]: < 10%; inhibition [8]: < 10%

Structure (SMILES)	IC50 [1] [µM]	also measured
O=C1CSC(=O)N1 [THIAZOLIDINEDIONE]	100	–
O=C(O)CN1C(=O)CSC1=S [RHODANINE-3-ACETIC ACID]	100	–
CCn1sc(=O)n(-c2ccccc2)c1=O	6	–
O=c1sn(Cc2ccccc2)c(=O)n1Cc1ccccc1	10	inhibition [2]: < 10%; inhibition [3]: < 10%; inhibition [4]: 19%; inhibition [5]: 35%; inhibition [6]: 27%; inhibition [7]: < 10%; inhibition [8]: < 10%
O=C1CNC(=O)N1Cc1ccccc1	100	–
Cn1sc(=O)n(-c2cccc(Br)c2)c1=O	4	–
Cn1sc(=O)n(Cc2ccccc2)c1=O	–	inhibition [2]: < 10%; inhibition [3]: 25%; inhibition [4]: 20%; inhibition [5]: 16%; inhibition [6]: 35%; inhibition [7]: < 10%; inhibition [8]: < 10%
COc1ccc(CCN2C(=O)C=CC2=O)cc1	3	–
Cn1c(=O)n(-c2ccccc2)c(=O)n1C	100	–
O=c1ssc(=O)n1-c1ccccc1	12	–
Cn1sc(=O)n(-c2cccc3ccccc23)c1=O	2	–
Cn1sc(=O)n(-c2ccc(Br)cc2)c1=O	1.1	–
O=C1CCC(=O)N1Cc1ccccc1	> 50	–
CCn1c(=O)sn(C(C)C)c1=O	35	–
Cn1sc(=O)n(C2CCCCC2)c1=O	100	–
COc1ccc(CCN2C(=O)CSC2=S)cc1	100	–
Cn1sc(=O)n(-c2ccc(Cl)cc2)c1=O	4	–
O=C(c1ccccc1)n1c(=O)n(-c2ccccc2)c(=O)n1C(=O)c1ccccc1	100	–
Cn1sc(=O)n(-c2ccc(C(F)(F)F)cc2)c1=O	6	inhibition [2]: < 10%; inhibition [3]: 17%; inhibition [4]: 36%; inhibition [5]: < 10%; inhibition [6]: < 10%; inhibition [7]: < 10%; inhibition [8]: < 10%
CCCn1sc(=O)n(CC)c1=O	10	–
O=C1C=CC(=O)N1CCc1ccccc1	2	–
CCn1sc(=O)n(Cc2ccccc2)c1=O [KRM-7777]	7	–
Cn1sc(=O)n(-c2ccccc2Br)c1=O	6	–
